Assay results as given in ChEMBL document CHEMBL5058577, “EUbOPEN Chemogenomics Library 2 (Multiplex)” (2022).

System: U2OS
Assay: Multiplex assay against U2OS
Assay type: toxicity, cell-based
Details: human
Outline: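 Phenotypes for tubulin, mitochondrial mass and membrane permeability are expressed as per cents of healthy-nucleus cells. Cells were stained live at seeding with Hoechst33342, BioTracker Green Microtubule Cytoskeleton Dye, MitoTracker Red and Annexin V Alexa Fluor 680, then imaged after compound addition on a CQ1 microscope at 37°C and 5% CO2. Machine-learning gating in CellPathfinder separated Hoechst high-intensity objects from normal cells, divided normal cells by nuclear state (healthy, pyknosed, fragmented) and divided pyknosed cells into mitotic or apoptotic.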

[1] = 12 h, 1 µM, compound concentration 1 uM, replicate 1
[2] = 12 h, 1 µM, compound concentration 1 uM, replicate 2
[3] = 12 h, 10 µM, compound concentration 10 uM, replicate 1
[4] = 12 h, 10 µM, compound concentration 10 uM, replicate 2
[5] = 24 h, 1 µM, compound concentration 1 uM, replicate 1
[6] = 24 h, 1 µM, compound concentration 1 uM, replicate 2
[7] = 24 h, 10 µM, compound concentration 10 uM, replicate 1
[8] = 24 h, 10 µM, compound concentration 10 uM, replicate 2
[9] = 48 h, 1 µM, compound concentration 1 uM, replicate 1
[10] = 48 h, 1 µM, compound concentration 1 uM, replicate 2
[11] = 48 h, 10 µM, compound concentration 10 uM, replicate 1
[12] = 48 h, 10 µM, compound concentration 10 uM, replicate 2

NCCc1cn(S(=O)(=O)c2c(Cl)nc3sccn23)c2ccccc12.O=C(O)C(=O)O
Population Apoptotic (%) [1]: 66%
Population Fragmented Nuclei (%) [1]: 30%
Population Healthy Nuclei (%) [1]: 58%
Population Hoechst High Intensity Objects (%) [1]: 1%
Population Membrane Permeable-Phenotype (%) [1]: 9%
Population Mitochondria Different-Phenotype (%) [1]: 6%
Population Mitotic Cells (%) [1]: 33%
Population Normal (%) [1]: 98%
Population Pyknosed Nuclei (%) [1]: 10%
Population Tubulin-Different-Phenotype (%) [1]: 6%
Total Cell Count [1]: 280
Population Apoptotic (%) [2]: 81%
Population Fragmented Nuclei (%) [2]: 17%
Population Healthy Nuclei (%) [2]: 72%
Population Membrane Permeable-Phenotype (%) [2]: 4%
Population Mitochondria Different-Phenotype (%) [2]: 8%
Population Mitotic Cells (%) [2]: 18%
Population Pyknosed Nuclei (%) [2]: 9%
Total Cell Count [2]: 116
Population Apoptotic (%) [3]: 71%
Population Fragmented Nuclei (%) [3]: 26%
Population Healthy Nuclei (%) [3]: 42%
Population Hoechst High Intensity Objects (%) [3]: 5%
Population Membrane Permeable-Phenotype (%) [3]: 42%
Population Mitochondria Different-Phenotype (%) [3]: 60%
Population Mitotic Cells (%) [3]: 28%
Population Normal (%) [3]: 94%
Population Pyknosed Nuclei (%) [3]: 30%
Population Tubulin-Different-Phenotype (%) [3]: 59%
Total Cell Count [3]: 221
Population Apoptotic (%) [4]: 82%
Population Fragmented Nuclei (%) [4]: 20%
Population Healthy Nuclei (%) [4]: 53%
Population Hoechst High Intensity Objects (%) [4]: 4%
Population Membrane Permeable-Phenotype (%) [4]: 30%
Population Mitochondria Different-Phenotype (%) [4]: 71%
Population Mitotic Cells (%) [4]: 17%
Population Normal (%) [4]: 95%
Population Pyknosed Nuclei (%) [4]: 26%
Population Tubulin-Different-Phenotype (%) [4]: 50%
Total Cell Count [4]: 115
Population Apoptotic (%) [5]: 69%
Population Fragmented Nuclei (%) [5]: 25%
Population Healthy Nuclei (%) [5]: 66%
Population Hoechst High Intensity Objects (%) [5]: 1%
Population Membrane Permeable-Phenotype (%) [5]: 6%
Population Mitochondria Different-Phenotype (%) [5]: 5%
Population Mitotic Cells (%) [5]: 30%
Population Normal (%) [5]: 98%
Population Pyknosed Nuclei (%) [5]: 8%
Population Tubulin-Different-Phenotype (%) [5]: 3%
Total Cell Count [5]: 326
Population Apoptotic (%) [6]: 78%
Population Fragmented Nuclei (%) [6]: 20%
Population Healthy Nuclei (%) [6]: 70%
Population Membrane Permeable-Phenotype (%) [6]: 9%
Population Mitochondria Different-Phenotype (%) [6]: 7%
Population Mitotic Cells (%) [6]: 21%
Population Pyknosed Nuclei (%) [6]: 9%
Population Tubulin-Different-Phenotype (%) [6]: 7%
Total Cell Count [6]: 151
Population Apoptotic (%) [7]: 83%
Population Fragmented Nuclei (%) [7]: 29%
Population Healthy Nuclei (%) [7]: 38%
Population Hoechst High Intensity Objects (%) [7]: 6%
Population Membrane Permeable-Phenotype (%) [7]: 26%
Population Mitochondria Different-Phenotype (%) [7]: 63%
Population Mitotic Cells (%) [7]: 16%
Population Normal (%) [7]: 93%
Population Pyknosed Nuclei (%) [7]: 31%
Population Tubulin-Different-Phenotype (%) [7]: 26%
Total Cell Count [7]: 240
Population Apoptotic (%) [8]: 86%
Population Fragmented Nuclei (%) [8]: 20%
Population Healthy Nuclei (%) [8]: 46%
Population Hoechst High Intensity Objects (%) [8]: 3%
Population Mitochondria Different-Phenotype (%) [8]: 67%
Population Mitotic Cells (%) [8]: 13%
Population Normal (%) [8]: 96%
Population Pyknosed Nuclei (%) [8]: 33%
Population Tubulin-Different-Phenotype (%) [8]: 38%
Total Cell Count [8]: 116
Population Apoptotic (%) [9]: 81%
Population Fragmented Nuclei (%) [9]: 21%
Population Healthy Nuclei (%) [9]: 70%
Population Hoechst High Intensity Objects (%) [9]: 1%
Population Membrane Permeable-Phenotype (%) [9]: 5%
Population Mitochondria Different-Phenotype (%) [9]: 4%
Population Mitotic Cells (%) [9]: 18%
Population Normal (%) [9]: 98%
Population Pyknosed Nuclei (%) [9]: 8%
Population Tubulin-Different-Phenotype (%) [9]: 2%
Total Cell Count [9]: 454
Population Apoptotic (%) [10]: 85%
Population Healthy Nuclei (%) [10]: 66%
Population Hoechst High Intensity Objects (%) [10]: 6%
Population Membrane Permeable-Phenotype (%) [10]: 10%
Population Mitochondria Different-Phenotype (%) [10]: 7%
Population Mitotic Cells (%) [10]: 14%
Population Normal (%) [10]: 93%
Population Pyknosed Nuclei (%) [10]: 12%
Population Tubulin-Different-Phenotype (%) [10]: 7%
Total Cell Count [10]: 182
Population Apoptotic (%) [11]: 92%
Population Fragmented Nuclei (%) [11]: 37%
Population Healthy Nuclei (%) [11]: 27%
Population Hoechst High Intensity Objects (%) [11]: 7%
Population Membrane Permeable-Phenotype (%) [11]: 25%
Population Mitochondria Different-Phenotype (%) [11]: 56%
Population Mitotic Cells (%) [11]: 7%
Population Normal (%) [11]: 92%
Population Pyknosed Nuclei (%) [11]: 35%
Population Tubulin-Different-Phenotype (%) [11]: 25%
Total Cell Count [11]: 241
Population Fragmented Nuclei (%) [12]: 29%
Population Healthy Nuclei (%) [12]: 34%
Population Membrane Permeable-Phenotype (%) [12]: 42%
Population Mitochondria Different-Phenotype (%) [12]: 65%
Population Tubulin-Different-Phenotype (%) [12]: 42%
Total Cell Count [12]: 127
